Assay outcomes from PubChem.
ABHD4 inh: inhibitors of mouse ABHD4; Q8VD66; purified mABHD4, FP-Rh probe fluorescence polarization; inhibition, % at 8.92 µM; 370,000 compounds, 0.54% hits; AID 720543;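 active means inhibition exceeding the mean over every tested compound plus 3 SD, cut at about 30% in these data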;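 further: 0% = plate median of compound wells and 100% = S159A mutant with DMSO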
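Material: mouse ABHD4 enzyme, wild type; Benchmarks: S159A mutant high control, sample median low control; Buffer or medium: HEPES pH 7.0, NaCl, Pluronic buffer; Signal: fluorescence polarization; Read-out: percent inhibition of probe binding, normalized to plate controls; Timing: pre-incubation 45 min, probe exposure 60 min, at 25 °C; Dosing: 8.92 µM, single dose.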
DAGLB inhibitor: diacylglycerol lipase beta (human) inhibition | Q8NCG7 | HEK293T DAGLB membrane lysate, EnzChek fluorogenic substrate | inhibition, % at 5.17 µM | 340,000 compounds, 0.059% hits | AID 504411; in the data active means inhibition above about 34%;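 further: 0% = enzyme with vehicle and 100% = wells lacking enzyme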
TCR-CD3 inh: inhibitors of human TCR-CD3 interaction; TAMRA-labeled TCR probe fluorescence, biochemical; inhibition, % at 9.4 µM; 360,000 compounds, 0.37% hits; in the data active means inhibition above about 19%;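 further: recombinant mutant TCR 2C K166C tagged with TAMRA read by polarization; 0% = receptor in buffer alone and 100% = receptor with positive control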
SIAE inh: human SIAE inhibition, primary screen. Q9HAT2. SIAE FP-Rh probe binding, fluorescence polarization. inhibition, % at 9.66 µM. 370,000 compounds, 0.69% hits;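 active means inhibition above a cutoff: mean of compounds within the control limits plus 3 SD of those, cut at about 17% in these data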;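 further: 0% = plate median of compound wells and 100% = probe without SIAE protein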
HTRA1 inh: inhibitors of human serine peptidase HTRA1. recombinant HTRA1, FP-rhodamine activity-based probe, fluorescence polarization. Q92743. 340,000 compounds, 0.5% hits. inhibition, % at 5.96 µM. AID 504803; in the data active means inhibition above about 36%;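 further: 0% = enzyme with DMSO and 100% = wells lacking enzyme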
Target sequence (Q92743 whole entry, looked up): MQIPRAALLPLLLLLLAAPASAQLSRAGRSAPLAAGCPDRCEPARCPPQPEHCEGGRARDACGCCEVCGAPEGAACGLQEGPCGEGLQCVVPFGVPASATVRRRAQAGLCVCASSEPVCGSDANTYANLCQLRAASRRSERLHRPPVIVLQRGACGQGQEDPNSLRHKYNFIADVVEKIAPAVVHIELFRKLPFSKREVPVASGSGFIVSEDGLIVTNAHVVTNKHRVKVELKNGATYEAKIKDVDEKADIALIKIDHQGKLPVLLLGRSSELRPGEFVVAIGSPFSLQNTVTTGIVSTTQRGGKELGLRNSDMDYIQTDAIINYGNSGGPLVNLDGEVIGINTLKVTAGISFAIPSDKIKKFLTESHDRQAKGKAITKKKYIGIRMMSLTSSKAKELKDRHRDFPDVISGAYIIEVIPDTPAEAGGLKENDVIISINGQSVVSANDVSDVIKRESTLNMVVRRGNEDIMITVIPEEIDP
SIAE inh conf: confirmation of human SIAE inhibitors; shares compounds with SIAE inh; SIAE FP-Rh activity-based probe, fluorescence polarization; inhibition, % at 9.66 µM; 2,300 compounds, 13% hits;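 active means mean inhibition of the replicates above the hit cutoff set in the primary screen, cut at about 17% in these data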;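 further: 0% = SIAE with DMSO and probe and 100% = probe without SIAE; inhibitors lower polarization as more probe stays unbound to SIAE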
The depositor's hits bear a star. Only some compounds are listed: those with a hit (about 1.6% of all), similar ones and a draw of the others.

`COc1cccc(CCNC(=O)CC2C(=O)NCCN2CC(C)(C)C)c1` (stereo not drawn) gave ABHD4 inh 2.8, DAGLB inhibitor 0.2, TCR-CD3 inh 9.1, SIAE inh 17.4*, HTRA1 inh -2.0 and SIAE inh conf -1.7.
Screening CNC(=O)CSc1nc2c([nH]c3ccccc32)c(=O)n1CCOC returned ABHD4 inh 3.0, DAGLB inhibitor -1.1, TCR-CD3 inh -3.8, SIAE inh -1.1 and HTRA1 inh 3.4.
Cc1cccc(/N=C/c2c(O)ccc3oc4c(c23)CCCC4)n1 was read as DAGLB inhibitor 2.6 and HTRA1 inh 10.7.
Screening O=C(Nc1nc2ccc(Cl)cc2s1)c1ccc(Br)o1 returned ABHD4 inh -10.4, DAGLB inhibitor -1.5, TCR-CD3 inh -5.5, SIAE inh -5.4 and HTRA1 inh -9.7.
Screening COc1ccc(NC(=O)c2cc3c(-c4ccc(OC)c(OC)c4)nn(C)c3s2)cc1OC returned ABHD4 inh 17.3, DAGLB inhibitor 7.1, TCR-CD3 inh 9.0, SIAE inh 18.8*, HTRA1 inh 13.8 and SIAE inh conf 13.4.
`O=C1[C@@H]2Cc3c([nH]c4ccccc34)CN2C(=O)CN1CCCO` gave ABHD4 inh -0.1, DAGLB inhibitor 0.6, TCR-CD3 inh -2.1, SIAE inh 17.7*, HTRA1 inh -6.3 and SIAE inh conf 4.4.
CC(=O)C1(C(=O)Nc2cc(C)cc(C)c2)CC(c2ccccn2)=NO1 (stereo not drawn) was read as ABHD4 inh -3.7 and SIAE inh 1.7.
CC(=O)Nc1ccc(N2C(C(C)=O)=NN(c3ccc(Cl)cc3)C2c2sccc2C)cc1 (stereo not drawn) was read as ABHD4 inh -8.2, DAGLB inhibitor -1.3, TCR-CD3 inh 3.4, SIAE inh 21.3*, HTRA1 inh -5.7 and SIAE inh conf 5.0.
Screening O=C(N/N=C/c1cccc(O)c1)c1cc(-c2ccccc2)nc2ccccc12 returned ABHD4 inh -56.2, DAGLB inhibitor -2.2, TCR-CD3 inh -2.1, SIAE inh -34.0 and HTRA1 inh -54.9.
O=S(=O)(Nc1nc2ccccc2nc1NCc1ccco1)c1ccc(Cl)cc1 was read as ABHD4 inh -2.9, DAGLB inhibitor 5.0, TCR-CD3 inh 1.2, SIAE inh -6.5 and HTRA1 inh 7.6.
For COC(=O)N/N=C/c1cc(N=Nc2ccccc2Cl)ccc1O the results were ABHD4 inh 1.8, DAGLB inhibitor 20.9, TCR-CD3 inh 16.9, SIAE inh -11.9 and HTRA1 inh 4.8.
For C/C(=N\NC(=O)CSc1nc2ccccc2o1)c1ccc(O)cc1 the results were ABHD4 inh -2.2, DAGLB inhibitor -2.7, TCR-CD3 inh 11.8, SIAE inh 5.2 and HTRA1 inh 31.7.
Screening c1ccc(OCc2ccc(CCCN3CCOCC3)cc2)cc1 returned ABHD4 inh 2.7, DAGLB inhibitor -4.5, TCR-CD3 inh 5.2, SIAE inh 17.6*, HTRA1 inh -0.1 and SIAE inh conf -0.9.
For CC(=O)N1CCC2(CC1)C/C(=N\NC(=S)Nc1ccccc1C)c1cc(O)ccc1O2 the results were ABHD4 inh 15.2, DAGLB inhibitor 1.2, TCR-CD3 inh 3.5, SIAE inh 18.3*, HTRA1 inh 9.6 and SIAE inh conf 6.7.
For Oc1[nH]c2ccccc2c1N=Nc1nc2ccccc2s1 the results were ABHD4 inh -5.6, DAGLB inhibitor -3.2, TCR-CD3 inh -1.9, SIAE inh -0.5 and HTRA1 inh 11.3.
`COC(=O)C1CN(Cc2ccc(F)cc2)CCS(=O)(=O)N1Cc1cn(Cc2ccc(F)cc2)nn1` (stereo not drawn) gave ABHD4 inh 4.6 and SIAE inh 4.5.
CCOC(=O)/C=C(\C)Sc1cc(O)c2ccccc2c1O was read as ABHD4 inh 33.8*, DAGLB inhibitor -16.1, TCR-CD3 inh -7.8, SIAE inh 18.4*, HTRA1 inh 20.4 and SIAE inh conf -1.0.
`O=C(NCc1ccccc1)[C@@H]1CCCN1C(=O)[C@H]1CCCN1C(=O)N1CCCCC1` gave ABHD4 inh -1.1, TCR-CD3 inh -2.5 and SIAE inh 1.7.
Cc1ccccc1Cn1c2ccccc2c2cnn(CC(=O)NCc3ccccn3)c(=O)c21 was read as ABHD4 inh -8.0, DAGLB inhibitor -1.4, TCR-CD3 inh -5.1, SIAE inh 20.5*, HTRA1 inh -4.0 and SIAE inh conf -0.4.
`Cc1ccc(-n2c3c(cc(C(=O)NCCCN4CCOCC4)c2=O)C(=O)CC(C)(C)C3)cc1` gave ABHD4 inh 0.2, DAGLB inhibitor 1.6, TCR-CD3 inh 1.7, SIAE inh 18.9*, HTRA1 inh 3.6 and SIAE inh conf -0.6.
Screening COc1cccc(-n2sc3c(c2=S)-c2cc(OC)ccc2NC3(C)C)c1 returned ABHD4 inh -1.7, DAGLB inhibitor -3.2, TCR-CD3 inh 1.3, SIAE inh 4.6 and HTRA1 inh 15.8.
CCOc1ccc(NC(=O)Nc2cc(-c3ccccc3)sc2C(=O)OC)cc1 was read as ABHD4 inh 2.9, DAGLB inhibitor -8.1, TCR-CD3 inh 8.0, SIAE inh 29.0*, HTRA1 inh -0.2 and SIAE inh conf -4.7.
For OC1C2CN3CCN(C2)CC1(Cc1ccccc1)C3 (stereo not drawn) the results were ABHD4 inh 4.2, DAGLB inhibitor 0.5, TCR-CD3 inh 11.9, SIAE inh 20.9*, HTRA1 inh 1.8 and SIAE inh conf -1.6.
COC(=O)CSc1nnc(-c2ccc(NS(=O)(=O)c3ccc(C)c(C)c3)cc2)o1 was read as ABHD4 inh 3.5 and SIAE inh -1.1.
For CN(/N=C/c1ccc(O)cc1O)c1nc(-c2ccccc2)cc(-c2ccccc2)n1 the results were ABHD4 inh 0.6, DAGLB inhibitor 0.8, TCR-CD3 inh -5.1, SIAE inh 19.9*, HTRA1 inh 18.3 and SIAE inh conf 5.8.
Screening Cc1ccc(/C=N/Nc2ccc(C(=O)O)cc2)o1 returned ABHD4 inh 1.9, DAGLB inhibitor -3.1, TCR-CD3 inh 0.7, SIAE inh -2.4 and HTRA1 inh 5.3.
Screening O=C(NCC1CCN(C(=O)C(=O)c2cccs2)CC1)c1cccnc1 returned ABHD4 inh 5.6, TCR-CD3 inh 4.5 and SIAE inh -1.9.
For CCN1CCN(c2ccc(S(=O)(=O)N3CCCCC3)cc2NC(=O)c2cccc(OC(F)F)c2)CC1 the results were ABHD4 inh 4.8, DAGLB inhibitor 1.1, TCR-CD3 inh -3.6, SIAE inh 20.5*, HTRA1 inh -16.7 and SIAE inh conf 7.0.
Screening CC(=O)Nc1ccc(C(=O)OCC(=O)c2cccc([N+](=O)[O-])c2)cc1 returned ABHD4 inh -0.4, DAGLB inhibitor 1.2, TCR-CD3 inh 2.1, SIAE inh 0.9 and HTRA1 inh -4.8.
For COc1ccc(/C=C(\C#N)C(=O)Nc2cccc3ncccc23)cc1OC the results were ABHD4 inh -1.0, DAGLB inhibitor 1.0, TCR-CD3 inh 0.9, SIAE inh -0.7 and HTRA1 inh 3.6.
`COc1ccccc1NCC(=O)N/N=C/c1c(O)ccc2ccccc12` gave ABHD4 inh 17.4, DAGLB inhibitor 1.2, TCR-CD3 inh -1.2, SIAE inh 17.9*, HTRA1 inh 27.3 and SIAE inh conf 0.0.
Cc1ccc2c(c1)c1c(n2C)C(C(N)=O)CCC1 (stereo not drawn) was read as ABHD4 inh 5.3, DAGLB inhibitor 0.0, TCR-CD3 inh 10.4, SIAE inh 1.2 and HTRA1 inh 3.2.
